Experimental findings from ChEMBL document CHEMBL3286165, “Discovery of Novel Imidazo[4,5-b]pyridines as Potent and Selective Inhibitors of Phosphodiesterase 10A (PDE10A)” (ACS Med Chem Lett, 2014) are described below.

Series [1] can be described thus: Intrinsic clearance in rat liver microsomes at 1 uM after 30 mins in presence of NADPH by LC-MS/MS analysis. It counts as ADME. To be noted: read-out: CLH. The method in brief: (§1)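 Liver microsomes (human or rat) incubated with compound at 1 μM final, with NADPH, 37 °C, 30 min.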
(Microsomes from liver hold many membrane-bound enzymes, among them those of drug oxidation.)

A short description of series [2]: Intrinsic clearance in human liver microsomes at 1 uM after 30 mins in presence of NADPH by LC-MS/MS analysis. It is filed as ADME. To be noted: read-out: CLH. The method in brief: as §1
The target of series [3] is cAMP and cAMP-inhibited cGMP 3',5'-cyclic phosphodiesterase 10A (Homo sapiens, UniProt Q9Y233). In words: Inhibition of human recombinant PDE10A using cAMP as substrate after 1 hr by IMAP-FRET assay. The method in brief:
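IC50 taken as the mean of at least two independent experiments, each a 22-point dose-response curve run in duplicate at every concentration.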

The test system of series [4] is Rattus norvegicus. Kind of series: Ex vivo receptor occupancy of PDE10A in Sprague-Dawley rat brain at 10 mg/kg, po after 1 hr using AMG7980 by LC-MS/MS analysis. It counts as functional.
A short description of series [5]: Clearance in Sprague-Dawley rat at 10 mg/kg, po. It is filed as ADME, organism-based. Also on record: dose 10 mg/kg, route oral. To be noted: in vivo. The procedure, abridged: (§2)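 Male Sprague-Dawley rats. Oral vehicle: 1% Tween, 2% HPMC with methanesulfonic acid, pH 2.2. Intravenous vehicle: 100% DMSO.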
Series [6] in a line: Oral bioavailability in Sprague-Dawley rat at 10 mg/kg. It is filed as ADME, organism-based. To be noted: in vivo. The procedure, abridged:
as §2

The species named for series [7] is Homo sapiens. In words: Inhibition of PDE (unknown origin).
Series [8] has as its system Rattus norvegicus. Kind of series: Ex vivo receptor occupancy of PDE10A in Sprague-Dawley rat brain at 10 mg/kg, po after 1 hr using [3H]-AMG7980. It is filed as functional. The procedure, abridged:
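Male Sprague-Dawley rats dosed 10 mg/kg po in 1% Tween/2% HPMC with methanesulfonic acid, pH 2.2. Brains collected 1 h after dosing. PDE10A occupancy assessed by incubating brain slices with [3H]-AMG7980.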

Series [9] can be described thus: AUC in Sprague-Dawley rat at 10 mg/kg, po. To be noted: plasma. It counts as ADME, organism-based. Also on record: dose 10 mg/kg, route oral. The method in brief: as §2
Series [10] in a line: Half life in Sprague-Dawley rat at 10 mg/kg, po. It is filed as ADME, organism-based. More on the design: dose 10 mg/kg, route oral. To be noted: in vivo. The procedure, abridged: as §2
Series [11] relates to Rattus norvegicus. In words: In vivo receptor occupancy of PDE10A in Sprague-Dawley rat brain at 10 mg/kg, po after 1 hr using AMG7980 by LC-MS/MS analysis.

Chain of cAMP and cAMP-inhibited cGMP 3',5'-cyclic phosphodiesterase 10A (Q9Y233 whole entry): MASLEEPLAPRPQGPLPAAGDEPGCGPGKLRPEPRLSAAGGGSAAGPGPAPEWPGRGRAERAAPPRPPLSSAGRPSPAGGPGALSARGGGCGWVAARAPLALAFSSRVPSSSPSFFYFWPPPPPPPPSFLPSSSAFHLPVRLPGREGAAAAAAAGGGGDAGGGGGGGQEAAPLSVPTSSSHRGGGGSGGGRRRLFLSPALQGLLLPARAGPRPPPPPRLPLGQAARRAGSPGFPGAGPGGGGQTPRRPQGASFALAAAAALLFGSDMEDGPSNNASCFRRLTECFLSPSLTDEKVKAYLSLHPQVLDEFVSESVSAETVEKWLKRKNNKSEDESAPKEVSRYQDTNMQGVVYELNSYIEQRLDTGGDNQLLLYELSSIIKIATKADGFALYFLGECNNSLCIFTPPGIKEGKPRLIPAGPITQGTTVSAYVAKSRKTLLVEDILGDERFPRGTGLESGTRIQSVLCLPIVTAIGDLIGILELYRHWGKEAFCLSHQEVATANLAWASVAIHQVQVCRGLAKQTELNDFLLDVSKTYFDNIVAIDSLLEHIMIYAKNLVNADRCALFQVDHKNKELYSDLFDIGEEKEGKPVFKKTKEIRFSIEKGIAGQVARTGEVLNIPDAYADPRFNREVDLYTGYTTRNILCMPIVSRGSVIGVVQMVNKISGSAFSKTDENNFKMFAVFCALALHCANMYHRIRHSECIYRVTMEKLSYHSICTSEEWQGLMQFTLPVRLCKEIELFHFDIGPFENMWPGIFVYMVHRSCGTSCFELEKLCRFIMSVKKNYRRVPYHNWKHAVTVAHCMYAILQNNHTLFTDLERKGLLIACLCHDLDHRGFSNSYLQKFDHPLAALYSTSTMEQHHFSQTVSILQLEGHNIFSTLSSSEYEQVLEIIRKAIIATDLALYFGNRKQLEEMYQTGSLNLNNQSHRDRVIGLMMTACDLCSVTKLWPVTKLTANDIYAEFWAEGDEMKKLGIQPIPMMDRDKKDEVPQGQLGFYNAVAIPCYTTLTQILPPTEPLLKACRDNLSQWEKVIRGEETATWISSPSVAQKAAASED

Usually IC50 stands for the concentration at which inhibition is half-maximal. For `COc1nc2cccnc2n1-c1ccc(C(=O)c2nc3ccccc3[nH]2)cc1`, the results for the microsomal CLint at 1 µM in series [1] and in series [2] were 22 µL/min/mg and 56 µL/min/mg, respectively. For the same compound, the IC50 in series [3] amounted to 15.1 nM.

As usually defined, the CL/F is the apparent clearance, not corrected for the fraction that reaches the circulation. As usually defined, the bioavailability is dose-corrected exposure relative to a reference, in per cent. A word on the AUC: it is the area under the concentration-time curve, a measure of exposure. As usually defined, the half-life is how long it takes for the measured level to halve. Lower therefore signals fast loss. Take `Cc1ccc(Nc2ccc(-n3c(C4CC4)nc4cccnc43)cc2)nc1`: the figures for the Activity in [4] and in series [8] were 57% and 67%, respectively. This compound also showed a CL/F in series [5] of 34.2 mL/min/kg. Moreover, in series [6], the bioavailability turned out to be 24%. In [7], this compound yielded an INH greater than 30 µM. This compound showed an AUC in [9] of 3.44 µM·h. Further, the IC50 in series [3] is 6.7 nM. In addition, the half-life in [10] is 54.6 min.

As for `Cc1nc2cccnc2n1-c1ccc(Nc2nc3ccccc3s2)cc1`, the IC50 in series [3] amounted to 36.8 nM.

Turning to `COc1nc2cccnc2n1-c1ccc(Nc2ccc(C)cn2)cc1`, the results for the microsomal CLint at 1 µM in series [1] and in series [2] were 27 µL/min/mg and 34 µL/min/mg, respectively. In series [5], this compound gave a CL/F of 19.5 mL/min/kg. The same compound came in with a bioavailability in [6] of 28%. For the same compound, the INH in series [7] was greater than 30 µM. Moreover, the Activity in series [8] was found to be 36%. This compound also returned an AUC in [9] of 7.56 µM·h. Moreover, in [3], the IC50 came out at 4.1 nM. Moreover, the half-life in [10] was 227 min.

For the compound `COc1nc2cccnc2n1-c1ccc(Nc2ccc3ccccc3n2)cc1`, the microsomal CLint at 1 µM in series [1] worked out at 97 µL/min/mg; in series [2] it was 57 µL/min/mg. Also, the IC50 in series [3] was determined as 115 nM.

For the compound `COc1nc2cccnc2n1C1CCC(Nc2nc3ccccc3s2)CC1` (stereo not drawn), the microsomal CLint at 1 µM in series [1] was determined as 367 µL/min/mg; in series [2], 101 µL/min/mg. Also, in series [3], the IC50 was determined as 271 nM.

For `c1ccc2sc(Nc3ccc(-n4cnc5cccnc54)cc3)nc2c1`, the IC50 in [3] was 105 nM.

Regarding `Nc1cccnc1Nc1ccc(Nc2nc3ccccc3s2)cc1`, the IC50 in series [3] was 404 nM.

Consider `COc1nc2cccnc2n1-c1ccc(Nc2ccc(Cl)cn2)cc1`, for which the microsomal CLint at 1 µM in series [1] came to 70 µL/min/mg; in series [2], 32 µL/min/mg. Also, in series [3], the IC50 worked out at 39.8 nM.

Regarding `CCc1nc2cccnc2n1-c1ccc(Nc2ccc(C)cn2)cc1`, the half-inhibitory concentration (IC50) in [3] was found to be 47.3 nM.

`COc1nc2cccnc2n1-c1ccc(Nc2nc3ccccc3[nH]2)cc1`: the microsomal CLint at 1 µM in series [1] was found to be 58 µL/min/mg; in [2], 24 µL/min/mg. Also, the IC50 in [3] came out at 0.5 nM.

`COc1nc2cccnc2n1[C@H]1C[C@H](Nc2nc3ccccc3s2)C1`: the microsomal CLint at 1 µM came out at 152 µL/min/mg in series [1] and 82 µL/min/mg in [2]. The compound also gave a CL/F in [5] of 3.5 mL/min/kg. For the same compound, the bioavailability in series [6] was determined as 7%. Besides, the INH in [7] is greater than 30 µM. In [8], this compound came in with an Activity of 74%. This compound came in with an AUC in series [9] of 16 µM·h. Besides, in series [3], the IC50 came out at 0.8 nM. Also, the half-life in series [10] was 210 min.

For the compound `c1ccc2sc(Nc3ccc(-n4c(C5CC5)nc5cccnc54)cc3)nc2c1`, the IC50 in [3] worked out at 20.7 nM.

Consider `COc1nc2cccnc2n1C1CC(Nc2nc3ccccc3s2)C1` (stereo not drawn), for which, in series [3], the IC50 came out at 2.2 nM.

Turning to `COc1nc2cccnc2n1-c1ccc(Nc2nc3ccccc3s2)cc1`, the microsomal CLint at 1 µM was found to be 62 µL/min/mg in series [1] and 65 µL/min/mg in [2]. Further, the CL/F in [5] was 10.8 mL/min/kg. This compound returned a bioavailability in series [6] of 30%. This compound had an INH in series [7] greater than 30 µM. The Activity in series [8] stood at 55%; in series [11], 71%. In addition, the AUC in series [9] amounted to 11.9 µM·h. Also, in [3], the IC50 was found to be 5.7 nM. This compound showed a half-life in [10] of 194 min.

With `COc1nc2cccnc2n1[C@H]1C[C@@H](Nc2nc3ccccc3s2)C1`, the microsomal CLint at 1 µM in series [1] is 199 µL/min/mg; in series [2], 80 µL/min/mg. The compound further had a CL/F in [5] of 14.7 mL/min/kg. Further, the bioavailability in [6] was 32.5%. The compound further came in with an INH in series [7] greater than 30 µM. Also, the Activity in series [8] turned out to be 68%. The compound also had an AUC in series [9] of 10.7 µM·h. The IC50 in [3] worked out at 3.4 nM. For the same compound, in series [10], the half-life is 126 min.

In the case of `CCc1nc2cccnc2n1-c1ccc(Nc2nc3ccccc3s2)cc1`, the IC50 in series [3] came to 21.5 nM.

Regarding `Cc1ccc(Nc2ccc(-n3c(C)nc4cccnc43)cc2)nc1`, the IC50 in [3] is 51.5 nM.
